Experimental data: ChEMBL document CHEMBL1142706, “Synthesis and evaluation of (pyridylmethylene)tetrahydronaphthalenes/-indanes and structurally modified derivatives: potent and selective inhibitors of aldosterone synthase” (J Med Chem, 2005)

Assays:
[1] = biological target: T1, Cytochrome P450 11B2, mitochondrial (Homo sapiens, UniProt P19099); experiment: In vitro inhibitory concentration against human CYP11B2 expressed in V79MZh hamster fibroblasts incubated with 100 nM of substrate deoxy-corticosterone in presence of the compound
T1 sequence (P19099 whole entry): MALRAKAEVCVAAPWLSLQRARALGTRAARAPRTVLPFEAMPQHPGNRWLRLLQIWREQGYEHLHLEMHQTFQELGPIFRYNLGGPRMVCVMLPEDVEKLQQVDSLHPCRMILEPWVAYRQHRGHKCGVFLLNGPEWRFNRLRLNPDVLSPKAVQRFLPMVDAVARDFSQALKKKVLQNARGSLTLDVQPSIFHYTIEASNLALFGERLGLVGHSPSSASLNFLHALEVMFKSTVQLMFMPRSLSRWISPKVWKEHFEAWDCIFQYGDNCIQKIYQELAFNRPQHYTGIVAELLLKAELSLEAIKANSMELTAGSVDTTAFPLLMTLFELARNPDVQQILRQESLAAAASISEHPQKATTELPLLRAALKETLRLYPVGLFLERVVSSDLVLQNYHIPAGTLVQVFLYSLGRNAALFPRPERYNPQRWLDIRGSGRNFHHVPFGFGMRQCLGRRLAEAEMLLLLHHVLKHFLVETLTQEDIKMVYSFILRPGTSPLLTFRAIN
Summary of the method: (§1)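 Intact V79 MZh hamster fibroblasts expressing human CYP11B1 or CYP11B2, incubated with [4-14C]-11-deoxycorticosterone (100 nM) and inhibitor at no fewer than three concentrations to give IC50. Stopped with ethyl acetate, shaken, centrifuged (10 000g, 2 min); steroids in organic phase analysed by HPTLC/phosphoimager. Mean of four determinations, standard deviation less than 5%.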

[2] = biological target: T1, Cytochrome P450 11B2, mitochondrial; experiment: In vitro inhibition of human CYP11B2 expressed in Schizosaccharomyces pombe incubated with 100 nM of substrate deoxy-corticosterone in presence of 500 nM of compound
CYP17 = biological target: T2, CYP17 (Homo sapiens, UniProt P05093); experiment: In vitro inhibition of human CYP17 expressed in Escherichia coli incubated with 2.5 uM of substrate progesterone in presence of 2.5 uM of compound; settings: probe progesterone
T2 sequence (P05093 whole entry): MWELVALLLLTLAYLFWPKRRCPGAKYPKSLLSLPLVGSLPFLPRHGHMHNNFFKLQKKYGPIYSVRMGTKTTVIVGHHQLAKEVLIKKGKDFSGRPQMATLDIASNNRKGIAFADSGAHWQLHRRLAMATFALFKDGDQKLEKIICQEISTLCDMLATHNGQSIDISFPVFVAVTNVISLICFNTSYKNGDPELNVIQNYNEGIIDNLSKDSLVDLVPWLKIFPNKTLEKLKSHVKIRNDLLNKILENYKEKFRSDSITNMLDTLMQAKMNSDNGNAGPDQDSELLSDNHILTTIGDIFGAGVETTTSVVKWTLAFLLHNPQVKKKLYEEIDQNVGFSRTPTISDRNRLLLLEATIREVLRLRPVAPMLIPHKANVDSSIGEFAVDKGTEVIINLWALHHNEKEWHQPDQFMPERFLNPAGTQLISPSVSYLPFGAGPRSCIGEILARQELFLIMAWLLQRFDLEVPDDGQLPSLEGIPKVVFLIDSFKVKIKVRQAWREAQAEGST

Aromatase = biological target: T3, Aromatase (Homo sapiens, UniProt P11511); experiment: In vitro inhibitory concentration against human placental CYP19 incubated with 500 nM of substrate androstenedione in presence of the compound
T3 sequence (P11511 whole entry): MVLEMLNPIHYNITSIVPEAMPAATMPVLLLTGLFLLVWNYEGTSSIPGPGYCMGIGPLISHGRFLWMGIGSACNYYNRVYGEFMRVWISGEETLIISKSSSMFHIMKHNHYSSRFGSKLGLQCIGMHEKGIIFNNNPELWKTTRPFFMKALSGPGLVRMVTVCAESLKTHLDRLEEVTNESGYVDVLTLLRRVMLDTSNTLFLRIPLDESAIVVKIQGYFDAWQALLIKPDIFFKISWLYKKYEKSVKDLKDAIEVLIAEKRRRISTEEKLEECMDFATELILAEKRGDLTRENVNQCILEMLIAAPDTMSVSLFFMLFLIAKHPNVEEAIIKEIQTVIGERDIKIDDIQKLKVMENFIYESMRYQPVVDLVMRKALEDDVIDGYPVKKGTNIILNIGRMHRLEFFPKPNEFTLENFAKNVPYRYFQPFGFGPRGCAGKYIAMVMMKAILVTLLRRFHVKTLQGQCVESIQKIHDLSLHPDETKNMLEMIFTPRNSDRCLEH

Homo sapiens = organism: Homo sapiens; experiment: In vitro IC50 ratio against human CYP11B1 to that of human CYP11B2
Summary of the method: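 IC50 ratio from V79 MZh hamster fibroblasts expressing human CYP11B1 or CYP11B2, each incubated with [4-14C]-11-deoxycorticosterone (100 nM) and inhibitor at no fewer than three concentrations; steroids extracted into ethyl acetate and quantified by HPTLC with phosphoimaging.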

[3] = biological target: T4, Cytochrome P450 11B1, mitochondrial (Homo sapiens, UniProt P15538); experiment: (§2) In vitro inhibitory concentration against human CYP11B1 expressed in V79 MZh hamster fibroblasts incubated with 100 nM of substrate deoxy-corticosterone in presence of the compound
T4 sequence (P15538 whole entry): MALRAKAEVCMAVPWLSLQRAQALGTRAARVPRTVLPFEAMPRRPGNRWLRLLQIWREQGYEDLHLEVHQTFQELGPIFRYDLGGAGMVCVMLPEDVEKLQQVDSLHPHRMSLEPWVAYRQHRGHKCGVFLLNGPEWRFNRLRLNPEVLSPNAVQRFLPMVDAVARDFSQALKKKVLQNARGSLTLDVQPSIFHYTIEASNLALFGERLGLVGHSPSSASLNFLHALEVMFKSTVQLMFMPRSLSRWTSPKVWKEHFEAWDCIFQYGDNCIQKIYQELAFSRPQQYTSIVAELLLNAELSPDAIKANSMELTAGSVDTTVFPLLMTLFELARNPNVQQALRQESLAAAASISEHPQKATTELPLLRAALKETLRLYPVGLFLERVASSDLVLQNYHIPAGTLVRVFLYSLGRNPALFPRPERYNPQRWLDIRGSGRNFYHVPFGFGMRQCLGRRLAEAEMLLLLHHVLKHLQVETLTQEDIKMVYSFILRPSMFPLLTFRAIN

CYP11B2 (Homo sapiens) = experiment: In vitro inhibitory concentration against human CYP11B2 expressed in V79 MZh hamster fibroblasts incubated with 100 nM of substrate deoxy-corticosterone in presence of the compound; settings: V79 MZh hamster fibroblasts expressing human CYP11B2, probe deoxy-corticosterone
CYP11B1 = biological target: T5, CYP11B1 (Homo sapiens, UniProt P15538); experiment: as §2; settings: human, V79 MZh hamster fibroblasts expressing human CYP11B1, probe deoxy-corticosterone
T5 sequence (P15538 whole entry): T4 sequence (P15538 whole entry)

[4] = biological target: T1, Cytochrome P450 11B2, mitochondrial; experiment: In vitro inhibitory concentration against human CYP11B2 expressed in V79 MZh hamster fibroblasts incubated with 100 nM of substrate deoxy-corticosterone in presence of the compound; summary of the method: as §1

Row | SMILES | IC50 [1] | inhibition at 0.5 µM [2] | inhibition at 2.5 µM (CYP17) | IC50 (Aromatase) | Selectivity ratio (Homo sapiens) | IC50 (CYP11B2 (Homo sapiens)) | IC50 (CYP11B1) | IC50 [4] | IC50 [3]
1 | Fc1ccc2c(c1)CC/C2=C\c1ccncc1 | 0.015 µM | – | – | – | 0.3 | – | – | – | 1.1 µM
2 | Fc1ccc2c(c1)CC/C2=C\c1cncnc1 | 0.027 µM | – | – | – | 118 | – | 3.18 µM | – | –
3 | C/C(=C1/CCc2cc(F)ccc21)c1cccnc1 | – | 67% | – | – | 1.7 | – | – | – | 0.096 µM
4 | Brc1ccc2c(c1)CC/C2=C/c1ccncc1 | 0.056 µM | 40% | – | 3.4 µM | 1.8 | – | – | – | 0.484 µM
5 | Fc1ccc2c(c1)CC/C2=C/c1ccncc1 | 0.029 µM | – | – | – | 7.6 | – | – | – | 0.034 µM
6 | Brc1ccc2c(c1)CC/C2=C\c1ccncc1 | 0.024 µM | – | – | > 36 µM | 0.4 | – | – | – | 2.64 µM

Second part, led by results:

Row | IC50 [1] | inhibition at 0.5 µM [2] | inhibition at 2.5 µM (CYP17) | IC50 (Aromatase) | Selectivity ratio (Homo sapiens) | IC50 (CYP11B2 (Homo sapiens)) | IC50 (CYP11B1) | IC50 [4] | SMILES | IC50 [3]
7 | 0.092 µM | 83% | 33% | 3.55 µM | 0.9 | – | – | – | C(=C1\CCc2ccccc21)/c1cccnc1 | 0.087 µM
8 | 0.065 µM | – | – | – | 14.4 | 0.026 µM | – | – | Fc1ccc2c(c1)CC/C2=C/c1cccc2cnccc12 | –
9 | 0.015 µM | 54% | – | 0.65 µM | 2 | – | – | – | C(=C1/CCCc2ccccc21)/c1ccncc1 | 0.143 µM
10 | – | – | 14% | – | 80.7 | – | – | 0.011 µM | C(=C1/CCc2ccccc21)/c1cccnc1 | –
11 | 0.057 µM | – | – | – | 19.5 | – | 0.058 µM | – | Fc1ccc2c(c1)CC/C2=C\c1cccc2cnccc12 | –
12 | 0.018 µM | – | – | – | 1.4 | – | – | – | C(=C1\CCc2ccccc21)/c1ccncc1 | 0.931 µM
13 | – | 15% | – | 2.8 µM | – | – | – | 0.041 µM | CC1C/C(=C/c2cccnc2)c2ccccc21 (configuration not stated) | –
